Common to all, as to format: functional
The test system of test [1] is Trichophyton mentagrophytes. As to the kind of experiment: Antifungal activity against Trichophyton mentagrophytes after 48 hrs by agar dilution method. The gist of the method: (§1)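 Clinical isolates, purified and subcultured on SC, SCC and PDA media before testing. Compounds were dissolved as DMSO stocks and diluted into solid medium (PDA) for agar dilution. Inocula for molds and yeast came from 2- to 7-day mature colonies. The read-out was the minimum inhibitory concentration (MIC).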
In general terms: In agar dilution the substance is mixed into plates at graded concentrations.

In another test the test system is Trichophyton rubrum. As to the kind of experiment: Antifungal activity against Trichophyton rubrum after 48 hrs by agar dilution method. In a few lines:
as §1

The subject of a further test is Microsporum canis. Kind of test: Antifungal activity against Microsporum canis after 48 hrs by agar dilution method. In a few lines:
as §1

The test system of another test is Epidermophyton floccosum. As to the kind of experiment: Antifungal activity against Epidermophyton floccosum after 48 hrs by agar dilution method. The gist of the method: as §1
For another test, the system named is Candida albicans. Kind of test: Antifungal activity against Candida albicans after 48 hrs by agar dilution method. The gist of the method:
as §1

In brackets after ≈: the same amount, converted by molar mass.

Here are results for eleven compounds from ChEMBL document CHEMBL1152478, “Design, synthesis, and antifungal activity of triazole and benzotriazole derivatives” (2009).

By MIC is commonly meant the smallest concentration in the dilution series that meets the test's criterion for growth inhibition. As to `CCCCCn1cncn1`, the minimal inhibitory concentration (MIC) (in test [1]; with Trichophyton rubrum; in the test on Microsporum canis; with Epidermophyton floccosum) was 64 µg/mL (≈ 460 µM) throughout.
For `CCCCCCCCn1nnc2ccccc21`, the MIC in test [1] was 64 µg/mL (≈ 277 µM); with Trichophyton rubrum, 64 µg/mL (≈ 277 µM); with Microsporum canis, 64 µg/mL (≈ 277 µM); in the test with Epidermophyton floccosum, 32 µg/mL (≈ 138 µM).
For `COc1ccc(C(c2ccccc2)(c2ccccc2)n2nnc3ccccc32)cc1`, the minimum inhibitory concentration (MIC) (in test [1]; in the test on Trichophyton rubrum; in the test on Epidermophyton floccosum) was 64 µg/mL (≈ 163 µM) throughout.
On to `CCCCCCCCn1cncn1`, for which the minimal inhibitory concentration (MIC) in test [1] turned out to be 16 µg/mL (≈ 88.3 µM); in the test on Candida albicans it was 16 µg/mL (≈ 88.3 µM); in the test on Trichophyton rubrum it was 16 µg/mL (≈ 88.3 µM); against Microsporum canis, 16 µg/mL (≈ 88.3 µM); against Epidermophyton floccosum, 8 µg/mL (≈ 44.1 µM).
As for `c1ccc(C(c2ccccc2)(c2ccccc2)n2cncn2)cc1`, the minimal inhibitory concentration (MIC) in test [1] was determined as 32 µg/mL (≈ 103 µM); with Trichophyton rubrum, 64 µg/mL (≈ 206 µM); against Microsporum canis, 64 µg/mL (≈ 206 µM); with Epidermophyton floccosum it was 1 µg/mL (≈ 3.21 µM).
Turning to `CCCCCn1nnc2ccccc21`, the MIC was 32 µg/mL (≈ 169 µM) in test [1]; 32 µg/mL (≈ 169 µM) against Candida albicans; 32 µg/mL (≈ 169 µM) against Trichophyton rubrum; 16 µg/mL (≈ 84.5 µM) in the test with Microsporum canis; 16 µg/mL (≈ 84.5 µM) with Epidermophyton floccosum.
With `COc1ccc(C(c2ccccc2)(c2ccccc2)n2cncn2)cc1`, the MIC in test [1] was found to be 16 µg/mL (≈ 46.9 µM); in the test on Trichophyton rubrum it was 32 µg/mL (≈ 93.7 µM); in the test on Microsporum canis, 32 µg/mL (≈ 93.7 µM); with Epidermophyton floccosum, 8 µg/mL (≈ 23.4 µM).
In the case of `COc1ccc(C(c2ccccc2)(c2ccc(OC)cc2)n2nnc3ccccc32)cc1`, the MIC is 64 µg/mL (≈ 152 µM) in test [1] and 32 µg/mL (≈ 75.9 µM) against Trichophyton rubrum.
Turning to `c1ccc(C(c2ccccc2)(c2ccccc2)n2nnc3ccccc32)cc1`, the minimal inhibitory concentration (MIC) in the test on Candida albicans, against Trichophyton rubrum and against Epidermophyton floccosum was 64 µg/mL (≈ 177 µM) each time.
Turning to `Clc1ccccc1C(c1ccccc1)(c1ccccc1)n1ccnc1` [CLOTRIMAZOLE], the MIC in test [1] came to 0.05 µg/mL (≈ 0.145 µM); against Candida albicans, 4 µg/mL (≈ 11.6 µM); in the test on Trichophyton rubrum, 0.5 µg/mL (≈ 1.45 µM); in the test on Microsporum canis it was 0.065 µg/mL (≈ 0.188 µM); in the test with Epidermophyton floccosum it was 4 µg/mL (≈ 11.6 µM).
For the compound `OC(Cn1cncn1)(Cn1cncn1)c1ccc(F)cc1F` [FLUCONAZOLE], the minimum inhibitory concentration (MIC) in test [1] turned out to be 1 µg/mL (≈ 3.27 µM); against Candida albicans, 32 µg/mL (≈ 104 µM); against Trichophyton rubrum, 32 µg/mL (≈ 104 µM); in the test on Microsporum canis, 16 µg/mL (≈ 52.2 µM); with Epidermophyton floccosum it was 0.25 µg/mL (≈ 0.816 µM).
